Experimental data from ChEMBL document CHEMBL1157127, “Aplysinopsin analogs: Synthesis and anti-proliferative activity of substituted (Z)-5-(N-benzylindol-3-ylmethylene)imidazolidine-2,4-diones” (Bioorg Med Chem, 2010).

How the values were obtained:
Assay type in all cases: functional, cell-based
[1] = system: A549; experiment: Antiproliferative activity against human A549 cells after 24 hrs by trypan blue exclusion assay; conditions: A549, 24 h
Outline: (§1)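 Cells from ATCC. MCF-7 and MDA-231 grown in DMEM with 10% FBS and 1% L-glutamine; A549 and H460 in RPMI 1640 with glutamine, glucose, HEPES, sodium pyruvate and 10% FBS; all at 37 °C, 5% CO2. Treated 24 h at 1, 5, 10, 20 and 40 µM, with DMSO vehicle control. Viability by trypan blue dye exclusion, mean ± SD of four wells.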

[2] = system: NCI-H460; experiment: Antiproliferative activity against human H460 cells after 24 hrs by trypan blue exclusion assay; conditions: NCI-H460, 24 h; outline: as §1
[3] = system: MCF7; experiment: Antiproliferative activity against human MCF7 cells after 24 hrs by trypan blue exclusion assay; conditions: MCF7, 24 h; outline: as §1
[4] = Antiproliferative activity against human MDA231 cells after 24 hrs by trypan blue exclusion assay; conditions: MDA-MB-231, 24 h; outline: as §1

Compound | IC50 [1] | IC50 [2] | IC50 [3] | IC50 [4]
O=C1NC(=O)/C(=C/c2cn(Cc3ccccc3)c3ccc(Cl)cc23)N1 | 29.7 µM | 26.9 µM | 9.2 µM | 18 µM
Cc1ccc(Cn2cc(/C=C3\NC(=O)NC3=O)c3ccccc32)cc1 | 34.8 µM | 26.1 µM | 20.2 µM | 22.1 µM
COc1ccc(Cn2cc(/C=C3\NC(=O)NC3=O)c3cc(Br)ccc32)cc1 | 25.2 µM | 22.3 µM | 16.4 µM | 23.2 µM
COC(=O)c1ccc(Cn2cc(/C=C3\NC(=O)NC3=O)c3ccccc32)cc1 | > 40 µM | 30.8 µM | 15.4 µM | 18.4 µM
O=c1[nH]cc(F)c(=O)[nH]1 [FLUOROURACIL] | 5.4 µM | 2.7 µM | 15.2 µM | 3.5 µM
N#Cc1ccc(Cn2cc(/C=C3\NC(=O)NC3=O)c3ccccc32)cc1 | > 40 µM | 19.1 µM | 14.1 µM | 17.6 µM
O=C1NC(=O)/C(=C/c2cn(Cc3ccccc3Br)c3ccccc23)N1 | 39.5 µM | 16.9 µM | 4.4 µM | 21.8 µM
O=C1NC(=O)/C(=C/c2cn(Cc3ccc(F)cc3)c3ccccc23)N1 | 27.8 µM | 16.3 µM | 22.3 µM | 32.8 µM
COc1ccc2c(c1)c(/C=C1\NC(=O)NC1=O)cn2Cc1ccccc1 | > 40 µM | 28.4 µM | 7.2 µM | 7 µM
O=C1NC(=O)/C(=C/c2cn(Cc3ccc([N+](=O)[O-])cc3)c3ccccc23)N1 | > 40 µM | > 40 µM | 10.9 µM | 23.3 µM
Cc1ccc2c(c1)c(/C=C1\NC(=O)NC1=O)cn2Cc1ccccc1 | 27.7 µM | 14.6 µM | 5.2 µM | 20.1 µM
O=C1NC(=O)/C(=C/c2cn(Cc3ccccc3)c3ccccc23)N1 | > 40 µM | 14.2 µM | 27.3 µM | 15.7 µM
O=C1NC(=O)/C(=C/c2cn(Cc3ccc(Cl)cc3)c3ccccc23)N1 | 25.4 µM | 25.4 µM | 21.4 µM | 25.3 µM
O=C1NC(=O)/C(=C/c2cn(Cc3ccccc3)c3ccc(Br)cc23)N1 | > 40 µM | > 40 µM | 7.6 µM | 12.4 µM
